Test results: ChEMBL document CHEMBL3862000, “Tetrahydroindazole derivatives as potent and peripherally selective cannabinoid-1 (CB1) receptor inverse agonists” (Bioorg Med Chem Lett, 2016)

Experiments:
[1] = target: Cannabinoid receptor 1 (Homo sapiens, UniProt P21554); experiment: Inverse agonist activity at human cannabinoid receptor 1 expressed in HEK293 cells assessed as increase in forskolin-induced cAMP production preincubated with cells followed by forskolin stimulation measured after 30 mins in presence of D2-labeled cAMP and Eu3+-TBP-NHS cryptate by HTRF assay; assay type: functional, cell-based
Chain of Cannabinoid receptor 1 (P21554 whole entry): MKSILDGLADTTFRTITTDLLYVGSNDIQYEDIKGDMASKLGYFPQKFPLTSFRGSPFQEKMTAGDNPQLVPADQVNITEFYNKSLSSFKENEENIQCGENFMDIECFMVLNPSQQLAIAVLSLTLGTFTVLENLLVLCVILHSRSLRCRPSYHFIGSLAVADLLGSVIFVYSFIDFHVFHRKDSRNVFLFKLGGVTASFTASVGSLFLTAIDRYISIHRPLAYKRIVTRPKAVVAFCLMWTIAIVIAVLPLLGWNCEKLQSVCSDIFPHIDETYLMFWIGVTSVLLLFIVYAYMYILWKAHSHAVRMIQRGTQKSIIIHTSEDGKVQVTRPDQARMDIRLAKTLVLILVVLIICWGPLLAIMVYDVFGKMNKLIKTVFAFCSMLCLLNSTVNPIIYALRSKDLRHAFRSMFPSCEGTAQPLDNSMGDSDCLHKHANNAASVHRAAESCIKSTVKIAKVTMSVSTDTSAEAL

[2] = Ratio of drug level in C57bl/6j mouse brain to plasma at 20 mg/kg, po; assay type: ADME, organism-based; conditions: read-out: BPR
In short: (§1)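 Male mice dosed orally. Plasma taken by retro-orbital bleed at 1 h and 2 h or 1 h and 4 h. Whole brain minus cerebellum removed at 2 h or 4 h, weighed wet, frozen, then homogenized in saline. Compound measured by LC/MS; LOQ 5 ng/ml. B/P ratio is brain over plasma concentration.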

[3] = target: Cannabinoid receptor 2 (Homo sapiens, UniProt P34972); experiment: Inverse agonist activity at human cannabinoid receptor 2 expressed in HEK293 cells assessed as increase in forskolin-induced cAMP production preincubated with cells followed by forskolin stimulation measured after 30 mins in presence of D2-labeled cAMP and Eu3+-TBP-NHS cryptate by HTRF assay; assay type: functional, cell-based
Chain of Cannabinoid receptor 2 (P34972 whole entry): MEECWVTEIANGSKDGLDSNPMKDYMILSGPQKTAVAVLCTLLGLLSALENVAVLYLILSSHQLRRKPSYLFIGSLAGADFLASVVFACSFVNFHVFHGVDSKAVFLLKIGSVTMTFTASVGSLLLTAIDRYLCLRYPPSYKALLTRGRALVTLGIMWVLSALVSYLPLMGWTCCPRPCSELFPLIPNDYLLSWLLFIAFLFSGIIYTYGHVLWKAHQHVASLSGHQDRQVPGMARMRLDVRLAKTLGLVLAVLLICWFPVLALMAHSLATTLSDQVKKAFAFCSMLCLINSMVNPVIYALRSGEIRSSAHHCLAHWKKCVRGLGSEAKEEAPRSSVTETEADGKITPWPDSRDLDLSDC

[4] = Drug uptake in C57bl/6j mouse brain without cerebellum at 20 mg/kg, po measured at 2 hrs post dose by LC/MS analysis; assay type: ADME, organism-based; conditions: for Drug uptake: in vivo, 2 h; in short: as §1
[5] = Drug uptake in C57bl/6j mouse plasma at 20 mg/kg, po measured at 2 hrs post dose by LC/MS analysis; assay type: ADME, organism-based; in short: as §1
[6] = Drug uptake in diet-induced obese mouse brain at 30 mg/kg, po qd for 3 weeks measured 2 hrs post last dose on day 23; assay type: ADME, organism-based; conditions: in vivo
In short: (§2)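 Dosing ran daily, oral, in 10% PEG400 + 10% solutol at 5 mL/kg, […], run alongside the efficacy study. Plasma and brain compound levels measured 2 h after the last dose; B/P ratio is brain over plasma concentration.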

[7] = system: Mus musculus; experiment: Toxicity in diet-induced obese mouse model assessed as effect on food intake at 30 mg/kg, po qd for 3 weeks measured on day 19 up to 120 mins post glucose challenge; assay type: organism-based; conditions: in vivo
[8] = Ratio of drug level in diet-induced obese mouse brain to plasma at 30 mg/kg, po qd for 3 weeks measured 2 hrs post last dose on day 23; assay type: ADME, organism-based; conditions: read-out: BPR; in short: as §2
[9] = system: Mus musculus; experiment: Antiobesity activity in diet-induced obese mouse model assessed as fasting plasma glucose AUC (0 to 120 mins) at 30 mg/kg, po qd for 3 weeks measured on day 19 post glucose challenge by OGTT (reference value: 29890.50 +/- 2516.45 mg/dL.min); assay type: functional, organism-based; design: dose 30 mg/kg, time < 2 hr
[10] = Drug uptake in diet-induced obese mouse plasma at 30 mg/kg, po qd for 3 weeks measured 2 hrs post last dose on day 23; assay type: ADME, organism-based; in short: as §2
[11] = system: Mus musculus; experiment: Toxicity in diet-induced obese mouse model assessed as effect on body weight at 30 mg/kg, po qd for 3 weeks measured on day 19 up to 120 mins post glucose challenge; assay type: organism-based; conditions: in vivo
[12] = system: Rattus norvegicus; experiment: Toxicity in Sprague-Dawley rat assessed as CNS-mediated behavior at 30 mg/kg, po by measuring stereotypic activity after 15 mins measured up to 2 hrs; assay type: organism-based; conditions: in vivo
In short: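 Rats given vehicle (10% PEG400 and 10% solutol) or compound orally. Stereotypic activity recorded automatically from 15 min post-dose for a total of 2 h.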

[13] = Drug uptake in C57bl/6j mouse plasma at 20 mg/kg, po measured at 4 hr post dose by LC/MS analysis; assay type: ADME, organism-based
In short: (§3)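 Male C57bl/6j mice given a single oral dose of 20 mg/kg. Plasma drawn by retro-orbital bleed at 1 h and 4 h. Whole brain minus cerebellum taken at 4 h, wet-weighed, frozen, then homogenized in saline. Compound levels in plasma and brain measured by LC/MS (LOQ 5 ng/ml). Brain/plasma ratio taken from the two concentrations.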

[14] = Drug uptake in C57bl/6j mouse brain without cerebellum at 20 mg/kg, po measured at 4 hr post dose by LC/MS analysis; assay type: ADME, organism-based; conditions: in vivo; in short: as §3

With `O=C(NC1CCN(c2ccccn2)CC1)c1nn(-c2ccc(Cl)cc2Cl)c2c1CCC/C2=C\c1ccc(F)cc1` the EC50 [1] was 0.012 µM, the Kp [2] was 0.02 and the EC50 [3] was over 11 µM. The Drug uptake [4] was 0.035 nmol/g and the concentration at 2 h [5] was 1520 nM.

`C[C@@H](NC(=O)c1nn(-c2ccc(Cl)cc2Cl)c2c1CCC/C2=C\c1ccc(F)cc1)c1ccccn1` gave an EC50 [1] of 0.004 µM, a Kp [2] of 0.92 and an EC50 [3] of over 10 µM. It also gave a Drug uptake [4] of 1.39 nmol/g and a concentration at 2 h [5] of 1560 nM.

`C[C@@H](NC(=O)c1nn(-c2ccc(Cl)cc2Cl)c2c1CCCC/C2=C\c1ccc(F)cc1)c1ccccc1` gave an EC50 [1] of 0.006 µM, an EC50 [3] of 5.59 µM and a concentration at 2 h ([4]; C57BL/6J, brain without cerebellum, read-out: Drug uptake) of under 5 ng/mL. It also gave a concentration at 2 h [5] of 1290 nM.

Work on `C[C@@H](NC(=O)c1nn(-c2ccc(Cl)cc2Cl)c2c1CCCC/C2=C\c1ccc(Cl)s1)c1ccccn1` yielded an EC50 [1] of 0.002 µM, a Kp [2] of 0.15 and an EC50 [3] of 9.41 µM. It also gave a Drug uptake [4] of 0.56 nmol/g and a concentration at 2 h [5] of 3630 nM.

In the case of `C[C@@H](NC(=O)c1nn(-c2ccc(Cl)c(Cl)c2)c2c1CCCC/C2=C\c1ccc(F)cc1)c1ccccn1`, the EC50 [1] is reported as 0.035 µM, the Drug uptake [6] is reported as 0.25 nmol/g and the Activity [7] is reported as “Non-Toxic”. The Kp [2] was 0.05, the Kp at 2 h [8] was 0.037 and the AUC [9] was 3.67e+06 ng·h/mL. The concentration at 2 h [10] was 6620 nM, the Activity [11] was “Non-Toxic” and the EC50 [3] was 2 µM. For the same compound, the Drug uptake [4] was 0.07 nmol/g, the Activity [12] was “Non-Toxic” and the concentration at 2 h [5] was 1620 nM.

`C[C@@H](NC(=O)c1nn(-c2ccc(Cl)cc2Cl)c2c1CCCC/C2=C\c1ccc(Cl)cc1)c1ccccn1` gave an EC50 [1] of 0.007 µM, a Kp [2] of 0.16 and an EC50 [3] of 0.743 µM. For the same compound, the Drug uptake [4] was 0.13 nmol/g and the concentration at 2 h [5] was 830 nM.

`O=C(NC1(c2ccccn2)CC1)c1nn(-c2ccc(Cl)c(Cl)c2)c2c1CCCC/C2=C\c1ccc(F)cc1` gave an EC50 [1] of 0.013 µM, a Kp [2] of 0.05 and an EC50 [3] of 0.807 µM. It also gave a Drug uptake [4] of 0.11 nmol/g and a concentration at 2 h [5] of 2410 nM.

Compound `C[C@@H](NC(=O)c1nn(-c2ccc(Cl)cc2)c2c1CCCC/C2=C\c1ccc(F)cc1)c1ccccn1` has an EC50 [1] of 0.028 µM, a Kp [2] of 0.41 and an EC50 [3] of over 10 µM. The Drug uptake [4] was 1.02 nmol/g and the concentration at 2 h [5] was 2470 nM.

`O=C(NC1(c2ccccn2)CC1)c1nn(-c2ccc(Cl)cc2)c2c1CCC/C2=C\c1ccc(Cl)cc1` gave an EC50 [1] of 0.007 µM, a Kp [2] of 0.82 and a concentration at 4 h [13] of 1610 nM. The EC50 [3] was 1.61 µM and the Drug uptake [14] was 1.28 nmol/g.

In the case of `C[C@@H](NC(=O)c1nn(-c2ccc(Cl)cc2Cl)c2c1CCC/C2=C\c1ccc(Cl)s1)c1ccccn1`, the EC50 [1] is reported as 0.035 µM, the Kp [2] is reported as 0.08 and the EC50 [3] is reported as 3.82 µM. It also gave a Drug uptake [4] of 0.24 nmol/g and a concentration at 2 h [5] of 2960 nM.

Work on `C[C@@H](NC(=O)c1nn(-c2ccc(Cl)c(Cl)c2)c2c1CCC/C2=C\c1ccc(Cl)s1)c1ccccn1` yielded an EC50 [1] of 0.037 µM, a Kp [2] of 0.03 and a concentration at 4 h [13] of 3180 nM. It also gave an EC50 [3] of over 10 µM and a Drug uptake [14] of 0.1 nmol/g.
